Only some compounds are listed: those with a hit (about 2.7% of all), similar ones and a draw of the others.
RAM network inh: inhibitors of the yeast RAM network, primary screen, dse1pr::URA3 reporter, 5-FOA selection; hit rate 1.8% among 190,000; S. cerevisiae dse1pr::URA3 reporter, 5-FOA growth OD615, 2 d; analog-sensitive cbk1-as2 kinase mutant strain; inhibition, % at 50 µM; AID 868, 2007;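 active means inhibition above a set limit, 3 SD over mean compound inhibition, cut at about 8.4% in these data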;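 further: inhibition rescues growth on 5-FOA so higher OD means more RAM inhibition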
Yeast life ext: compounds extending yeast replicative lifespan, primary screen, S. cerevisiae, OD615; inhibition of the nicotinamide effect, % at 10 µM; hit rate 0.68% among 130,000; S. cerevisiae growth with nicotinamide; deaD strain in restrictive glucose medium;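 active means inhibition above a set limit, placed 3 SD over the median of all compounds, cut at about 26% in these data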
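Test system – modified budding yeast, DeaD strain · Compound – single dose 10 µM compound, 0.25% DMSO · Times – culture preincubation 4 h, compound exposure 48 h, both 30 °C · Detection – optical density (absorbance) at 615 nm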
Yeast growth inh: growth inhibitors of yeast BB579 in restrictive medium, primary screen, yeast lifespan-shortening project, S. cerevisiae | OD615, 48 h | inhibition, % at 10 µM | hit rate 0.51% among 140,000 | AID 804, 2007;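 active means inhibition above a set limit, 3 SD over the mean compound inhibition, cut at about 44% in these data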
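Test system: DeaD yeast strain BB579 / Buffer or medium: restrictive glucose-based CSMM-D medium / Doses: single 10 µM dose / Schedule: 4 h cell preincubation, 48 h compound exposure, 30 °C humidified / Technique: culture absorbance at 615 nm / Controls: amphotericin B positive control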
SDO1 yeast rescue: growth rescue of sdo1-depleted yeast, primary screen, S. cerevisiae, bone marrow failure model | S. cerevisiae sdo1-depleted JHY4D growth rescue, OD600 30 h; active compounds read high; pdr5 snq2 efflux-pump mutant strain | z-score at 10 µM | hit rate 0.21% among 140,000 | AID 817, 2007;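 active means z-score above 3 at both the 24 hr and the 30 hr optical density reads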
sdo1 rescue conf: SDO1-depleted yeast growth rescue, concentration-response, diseases of bone marrow failure, JHY4D, OD600; shares compounds with SDO1 yeast rescue; S. cerevisiae JHY4D (SDO1-depleted) growth rescue, 30 h; active compounds read high; efflux-deficient strain, SNQ2 and PDR5 mutated; OD recovery (test concentration not listed); hit rate 44% among 440; AID 949, 2007;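 active means yeast growth recovered at 30 hours, either rising with dose fitted slope above 0.001 or with average optical density gain above 0.07, some results past the limit were not filed as active; inactive means growth falling with dose or no effect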
A number is an active result.

COc1cccc(C(=O)C2CCCN(Cc3cccc(-n4nc(C)cc4C)c3)C2)c1 (stereo not drawn) was read as RAM network inh inactive.
CC(=O)c1c(C(C)=O)c(C)n(NC(=O)c2ccccc2O)c1C was read as RAM network inh inactive, Yeast life ext inactive, Yeast growth inh inactive and SDO1 yeast rescue inactive.
Screening O=c1c2cnn(-c3ccccc3)c2ncn1Cc1ccccc1F returned RAM network inh inactive, Yeast life ext inactive, Yeast growth inh inactive, SDO1 yeast rescue 9.46 and sdo1 rescue conf inactive.
For COC(=O)c1ccc(-c2nn(C)c(=O)c3ccccc23)cc1 the results were RAM network inh inactive, Yeast life ext inactive, Yeast growth inh inactive, SDO1 yeast rescue 8.5 and sdo1 rescue conf 0.076.
`CCOC(=O)C1CCCN(C(=O)Cc2ccc(C)cc2)C1` (stereo not drawn) gave RAM network inh inactive, Yeast life ext inactive, Yeast growth inh inactive, SDO1 yeast rescue inactive and sdo1 rescue conf inactive.
For COc1ccccc1NC(=O)c1nn(-c2cccc(C(F)(F)F)c2)ccc1=O the results were RAM network inh inactive, Yeast life ext inactive, Yeast growth inh inactive, SDO1 yeast rescue 7.24 and sdo1 rescue conf inactive.
Screening CCOC(=O)c1c(C)c(C(=O)NCc2ccc3c(c2)OCO3)c(C)n1CC returned RAM network inh inactive, Yeast life ext inactive, Yeast growth inh inactive and SDO1 yeast rescue inactive.
O=C(Nc1ccccc1)N(O)c1ccc(Cl)cc1 was read as RAM network inh inactive, Yeast life ext inactive, Yeast growth inh inactive, SDO1 yeast rescue 3.32 and sdo1 rescue conf 0.081.
For COC(=O)c1cc(C#N)c(NCc2ccccc2)nc1C the results were RAM network inh inactive, Yeast life ext inactive, Yeast growth inh inactive, SDO1 yeast rescue 13.9 and sdo1 rescue conf 0.0872.
Screening COc1ccc(OCC(=O)Nc2cccc(NC(=O)COc3ccc(OC)cc3)n2)cc1 returned RAM network inh inactive, Yeast life ext inactive, Yeast growth inh inactive, SDO1 yeast rescue 3.1 and sdo1 rescue conf inactive.
`CCCCN(C)C(=O)c1cc2cc3ccc(OC)cc3nc2s1` gave RAM network inh inactive, Yeast life ext inactive, Yeast growth inh inactive, SDO1 yeast rescue 16 and sdo1 rescue conf 0.076.
Screening COC(=O)c1ccccc1NC(=S)NC(=O)CC(C)C returned RAM network inh inactive, Yeast life ext inactive, Yeast growth inh inactive, SDO1 yeast rescue 5.64 and sdo1 rescue conf inactive.
`CC1CN(C(=O)COC(=O)c2ccc(Cl)nc2)CC(C)O1` (stereo not drawn) gave RAM network inh inactive.
Screening O=c1c2ccccc2nnn1Cc1ccc2ccccc2c1 returned RAM network inh inactive.
For O=C(COC(=O)Cc1ccccc1F)Nc1cccc(F)c1 the results were RAM network inh inactive.
Screening Cc1ccc(CNC(=O)c2ccc(-n3cccc3)cc2)cc1 returned RAM network inh inactive.
Cc1cc(C(=O)N2CCCC(C(=O)c3ccc4ccccc4c3)C2)n(C)n1 (stereo not drawn) was read as RAM network inh inactive.
Screening COc1ccc(-c2nc3ccccc3o2)cc1NC(=O)c1ccc(Br)o1 returned RAM network inh inactive, Yeast life ext inactive, Yeast growth inh inactive, SDO1 yeast rescue inactive and sdo1 rescue conf 0.064.
O=C(c1ccc(OCC2CCCO2)cc1)N1CCN(c2ccccc2)CC1 (stereo not drawn) was read as RAM network inh inactive, Yeast life ext inactive, Yeast growth inh inactive and SDO1 yeast rescue inactive.
For COCCn1c(=NC(=O)c2cc(-c3cccs3)nc3ccccc23)sc2cc(S(N)(=O)=O)ccc21 the results were RAM network inh inactive, Yeast life ext inactive, Yeast growth inh inactive, SDO1 yeast rescue 9.4 and sdo1 rescue conf 0.071.
For O=C(CCc1ccc(S(=O)(=O)N2CCOCC2)cc1)N/N=C/c1ccc(O)c(O)c1O the results were RAM network inh inactive, Yeast life ext inactive, Yeast growth inh inactive and SDO1 yeast rescue inactive.
CCCC(=O)Nc1sc2c(c1C(=O)OCC)CC(C)(C)OC2 was read as RAM network inh inactive.
For COc1ccccc1OCc1ccc(C(=O)NCCN(C)C)o1 the results were RAM network inh inactive, Yeast life ext inactive, Yeast growth inh inactive, SDO1 yeast rescue inactive and sdo1 rescue conf 0.0968.
Cc1nn(Cc2ccc(Br)cc2)c(C)c1NC(=O)c1nn(C)cc1Cl was read as RAM network inh inactive, Yeast life ext inactive, Yeast growth inh inactive, SDO1 yeast rescue 15.4 and sdo1 rescue conf inactive.
Screening CN(C(=O)COC(=O)/C=C/c1ccc(S(=O)(=O)N2CCc3ccccc32)cc1)C1CCS(=O)(=O)C1 (stereo not drawn) returned RAM network inh inactive.
Screening COc1ccc(/C=C2\S/C(=N/S(=O)(=O)c3cccs3)NC2=O)cc1 returned RAM network inh inactive.
Screening Cc1n[nH]c(C)c1S(=O)(=O)N1CCCC(C(=O)Nc2ccc3c(c2)OCCO3)C1 (stereo not drawn) returned RAM network inh inactive, Yeast life ext inactive, Yeast growth inh inactive, SDO1 yeast rescue inactive and sdo1 rescue conf 0.094.
For COc1ccc(OC)c(-c2c3cc(O)c(=O)cc-3oc3cc(O)c(O)cc23)c1 the results were RAM network inh inactive, Yeast life ext inactive, Yeast growth inh 63, SDO1 yeast rescue 5.7 and sdo1 rescue conf inactive.
Screening O=[N+]([O-])c1cc([N+](=O)[O-])c2c(=Nc3ccccc3)n(-c3ccccc3)n(O)c2c1 returned RAM network inh inactive.
Screening O=C1/C(=C/c2ccccn2)SC(=S)N1NS(=O)(=O)c1ccccc1 returned RAM network inh inactive.
`C=CCOc1c(Br)cc(CNc2ccc(NC(=O)CCC)cc2)cc1OCC` gave RAM network inh inactive, Yeast life ext inactive, Yeast growth inh inactive and SDO1 yeast rescue inactive.
`CCc1nnc(NC(=O)CSc2nc(-c3ccccc3)c(-c3ccccc3)o2)s1` gave RAM network inh inactive, Yeast life ext inactive, Yeast growth inh inactive and SDO1 yeast rescue inactive.
`Cc1cccc(C)c1NC(=S)NCCSc1ccc(Cl)cc1` gave RAM network inh inactive.
O=C(Nc1ccc2c(c1)OCO2)C1CCCN(S(=O)(=O)Cc2ccccc2)C1 (stereo not drawn) was read as RAM network inh inactive, Yeast life ext inactive, Yeast growth inh inactive, SDO1 yeast rescue inactive and sdo1 rescue conf 0.082.

From PubChem
